Screening results from PubChem.
Ecoli WT expand = E. coli BW25113 growth inhibition, expanded screen; 98,000 compounds, 0.15% hits; growth inhibition, % at 100 µM; OD600 absorbance; AID 710;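 active means growth inhibition above about 50% at one test dose, limit read from the data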;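 further: growth measured after 20 h incubation at 37 °C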
Ecoli tolC = growth inhibitors of E. coli BW25113 tolC mutant; growth inhibition, % at 10 µM (by protocol); 65,000 compounds, 2.2% hits; OD615;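 active means growth inhibition at or above a cutoff equal to the mean over every tested compound plus 3 SD, cut at about 60% in these data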;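 further: growth measured after 20 h incubation at 37 °C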
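Doses: one dose of 10 µM final / Material: E. coli BW25113 ΔtolC::kan, tolC deletion mutant strain / Buffer or medium: LB with kanamycin 50 µg/mL / Evaluation: percent growth inhibition / Detection: optical density read at 615 nm / Incubation: 37 °C, 20 h exposure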
CYP2C9 act = activators of human CYP2C9; activation factor at 5 µM; recombinant CYP2C9, luciferin-H conversion, luminescence; stronger effect = higher value; factor 1 = untreated enzyme, 0 = blocked; AID 1024; 96,000 compounds, 1.4% hits; P11712;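 active means activation factor of 2 or more for CYP2C9 at a 5 µM dose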;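 further: 0 = sulfaphenazole-blocked wells and 1 = vehicle-only wells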
CYP2C9 inh = blocks human cytochrome P450 2C9; CYP2C9 Supersomes, luciferin-H conversion, luminescence; inhibition, % at 5 µM; 96,000 compounds, 20% hits; AID 777; P11712;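 active means blocking of liver enzyme CYP2C9 beyond about 50% at 5 µM, limit read from the data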
CYP2C19 act = activators of human cytochrome P450 2C19; recombinant CYP2C19, luciferin-H EGE luminescence; stronger effect = higher value; 0 = fully inhibited enzyme, 1 = untreated enzyme; activation factor at 5 µM; 96,000 tested, under 10 active; AID 1025;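 active means activation factor of at least 2 at 5 µM in the primary screen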;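 further: 0 = wells with 2.5 mM tranylcypromine and 1 = vehicle-only wells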
Target sequence (P33261 whole entry, looked up): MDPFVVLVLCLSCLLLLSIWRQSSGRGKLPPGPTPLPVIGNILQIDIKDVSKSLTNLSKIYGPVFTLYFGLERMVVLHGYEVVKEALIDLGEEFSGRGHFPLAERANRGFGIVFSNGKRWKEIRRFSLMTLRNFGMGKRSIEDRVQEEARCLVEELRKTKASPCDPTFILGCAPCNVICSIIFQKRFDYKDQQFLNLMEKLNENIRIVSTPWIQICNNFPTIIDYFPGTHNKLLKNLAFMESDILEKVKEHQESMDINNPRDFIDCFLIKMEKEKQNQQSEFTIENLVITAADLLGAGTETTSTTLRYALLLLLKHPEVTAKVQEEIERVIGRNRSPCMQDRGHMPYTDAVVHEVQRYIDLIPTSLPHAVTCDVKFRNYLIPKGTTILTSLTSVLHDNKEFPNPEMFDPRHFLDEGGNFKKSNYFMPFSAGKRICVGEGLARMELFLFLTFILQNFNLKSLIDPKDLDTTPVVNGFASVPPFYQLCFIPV
CYP2C19 inhib = human CYP2C19 inhibition; P33261; CYP2C19 Supersomes, luciferin-H EGE luminescence, 30 min; inhibition, % at 5 µM; 96,000 compounds, 21% hits;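 active means CYP2C19 inhibition above a set limit at 5 µM in the primary screen, cut at about 50% in these data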;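 further: plate controls were negative control wells for no effect and 2.5 mM tranylcypromine positive control for full effect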
The depositor's hits bear a star; nt = no result given. Rows were chosen to be rich in hits. Some 29% of all compounds tested hit in one or more screens of this group.

SMILES | Ecoli WT expand | Ecoli tolC | CYP2C9 act | CYP2C9 inh | CYP2C19 act | CYP2C19 inhib
Clc1ccc(COn2nnc3ccccc32)c(Cl)c1 | -1 | 10 | 0.9 | 8 | 0.4 | 64*
Cc1cccc(Nc2nnc(SCc3cn4ccsc4n3)s2)c1 | 19 | 39 | 0.4 | 57* | 0.3 | 74*
COc1ccc(-n2cnc3cc(NCc4cccs4)ccc32)cc1 | -12 | 98* | 0.7 | 33 | 0.5 | 46
O=C(O)CCc1ccc(-c2ccc(Br)cc2)o1 | -11 | 10 | 0.8 | 15 | 1 | -4
Cc1ccc(C(=O)CCNc2ccc(F)c(Cl)c2)o1 | -1 | 0 | 0.9 | 12 | 0.3 | 66*
COc1cc(C(O)P(=O)(OCC(C)C)OCC(C)C)cc(OC)c1OC (stereo not given) | 3 | nt | 0.9 | 13 | 0.8 | 23
C=CCn1c(=O)c2ccccc2n2c(SCc3csc(-c4ccccc4)n3)nnc12 | -5 | 8 | 0.7 | 25 | 0.7 | 29
O=C(CCn1c(=O)sc2ccccc21)NCc1ccc2c(c1)OCO2 | nt | -20 | nt | nt | nt | nt
CCCc1cc(=O)[nH]c(SCCOC(=O)c2ccccc2)n1 | 11 | nt | 0.3 | 71* | 0.5 | 54*
N#CC1=C2SCN(Cc3ccccc3)CN2C(=O)CC1c1cccs1 (stereo not given) | 4 | -10 | 0.4 | 60* | 0.5 | 51*
CC(C)N(CCNC(=O)c1cn(C)c2ccc(S(=O)(=O)N(C)C)cc2c1=O)Cc1ccccc1 | 5 | -4 | 0.5 | 51* | 0.9 | 11
O=C(CSc1nc2ccccc2o1)Nc1nc2ccccc2s1 | -4 | 33 | 0.9 | 12 | 0.9 | 10
CCOC(=O)Cn1c(C)nc2ccccc21 | 7 | -11 | 1.1 | -5 | 0.9 | 8
Cc1ccc(CNc2oc(C)nc2C#N)cc1 | 4 | nt | 1 | 4 | 0.7 | 32
CCOC(=O)C1=C(Cn2cnc3ccccc32)NC(=O)NC1c1ccc(OC)cc1 (stereo not given) | 10 | nt | 0.3 | 67* | 0.5 | 54*
CC(C)COC(=O)Nc1ccccc1C(=O)N1CCOCC1 | -3 | -4 | 1 | 5 | 0.8 | 18
O=C(OCN1C(=O)c2ccccc2C1=O)C1CCCCC1 | -4 | -6 | 1.1 | -13 | 1 | 4
O=S(=O)(Cc1ccccc1)N1CCc2ccccc2C1 | -8 | 5 | 3.7* | -270 | 0 | 97*
COCCNC(=O)c1ccccc1NC(=O)c1ccc(OC)c(OC)c1 | 4 | -6 | 0.7 | 33 | 1 | 3
CS(=O)(=O)Nc1ccc(C(=O)NC2CCCC2)cc1 | -10 | -11 | 1 | 0 | 1.1 | -9
CCCCCOc1ccc(NC(=O)C(=O)NCCCn2ccnc2)cc1 | 5 | nt | 0.2 | 83* | 0.1 | 89*
CCNc1nc(NC(C)C)nc(Oc2ccc(OCCOc3ccccc3)nn2)n1 | 6 | 7 | 0.6 | 42 | 0.6 | 44
Cc1onc(-c2c(F)cccc2Cl)c1C(=O)Nc1cccc2nsnc12 | -4 | -13 | 0.5 | 54* | 0.8 | 24
COCCn1c(SCc2cnc(-c3ccccc3)s2)nnc1-c1ccncc1 | 2 | 2 | 0.7 | 32 | 0.2 | 82*
O=C1C2C3C=CC([C@@H]2C(=O)N1C1CCCCC1)[C@H]1C(=O)N(C2CCCCC2)C(=O)C31 (stereo not given in full) | -7 | nt | 1 | 0 | 0.9 | 6
SMILES | Ecoli WT expand | Ecoli tolC | CYP2C9 act | CYP2C9 inh | CYP2C19 act | CYP2C19 inhib
CCCn1c(=O)c2ccccc2n2c(SCC(=O)Nc3cc(C)on3)nnc12 | nt | -14 | 0.7 | 30 | 0.8 | 22
CCc1nnc(NC(=O)CN2CCN(c3ccccc3OC)CC2)s1 | -1 | -14 | 1.1 | -14 | 1 | -2
O=C(COC(=O)c1ccc(S(=O)(=O)NCc2ccco2)cc1)Nc1ccc(OC(F)F)cc1 | -3 | nt | 0.4 | 61* | 0.7 | 29
Cc1nc2c3cc(Cl)ccc3n(CCN3CCCCC3)c2s1 | 4 | nt | 0.7 | 28 | 0.6 | 45
CCn1cc(/C=N/N=C2\CCC3C4CCc5cc(O)ccc5C4CC[C@]23C)c(C)n1 (stereo not given in full) | -10 | nt | 0.3 | 68* | 0.6 | 38
COc1ccccc1CNC(=O)C[n+]1ccccc1 | 7 | nt | 0.8 | 22 | 1.1 | -7
Cc1ccnc(NC(=O)CCC(=O)N(CC(=O)NC2CCCCC2)Cc2ccc3c(c2)OCO3)c1 | nt | 4 | 0.2 | 76* | 0.4 | 56*
CCc1ccc(N2CC(C(=O)Nc3ccccc3F)CC2=O)cc1 (stereo not given) | 5 | -1 | 0.2 | 82* | 0.5 | 46
Cc1ccc(S(=O)(=O)N2CCN(C(=O)CSc3nnc(C)s3)C2)cc1 | -1 | -10 | 1 | -2 | 0.7 | 27
CC(NC(=O)c1ccc(N(C)C)cc1)C1CC2CCC1C2 (stereo not given) | -11 | nt | 0.9 | 15 | 0.9 | 7
CCn1c(=O)c(=O)n(CC)c2cc(S(=O)(=O)Nc3cccc(OC)c3)ccc21 | -5 | -1 | 0.1 | 87* | 0.5 | 49
Cn1c(SCC(N)=O)nnc1C1CCN(S(=O)(=O)c2ccccc2C(F)(F)F)CC1 | -3 | -1 | 2* | -103 | 1 | -5
CCCCN(CC)CCCNC(=O)C1c2ccccc2C(=O)N(C)C1c1cn(C)c2ccccc12 (stereo not given) | -4 | nt | 0.8 | 24 | 0.9 | 9
CN1C(=O)N(C)C2C1N(CN1CCCCC1)C(=O)N2CN1CCCCC1 (stereo not given) | 5 | -3 | 1 | -1 | 1.1 | -14
O=C(NCCc1ccncc1)Nc1ccc(Cl)cc1 | 35 | -2 | 0 | 96* | 0 | 97*
Cc1ccc(S(=O)(=O)NC(=NCC(=O)O)c2ccccc2)cc1 | -5 | -15 | 1 | -5 | 1.1 | -6
CCOc1cc(-c2cc(-c3ccc(N)cc3)nc(N)c2C#N)ccc1O | 5 | 29 | 0.1 | 89* | 0.3 | 70*
CC1(C)CN(c2ccccc2)N(Cc2ccc(F)cc2)C1=O | 5 | nt | 0.9 | 13 | 0.4 | 60*
Cc1ccc(N/N=C/c2c(O)cc(C)oc2=O)cc1 | -5 | nt | 0.5 | 50* | 0.6 | 37
